Results of several laboratories.
Lines come from different studies, so protocols differ.
Effect on: enzyme activity
RET: Proto-oncogene tyrosine-protein kinase receptor Ret (RET, Homo sapiens, UniProt P07949)

Structure (SMILES) | target | mode | method | concentration | remaining activity
O=C(Nc1cnn(-c2csc(C(=O)NC3COC3)c2)c1)Nc1c(F)cccc1Cl | RET | inhibitor |  | 5 µM | 98.1%
CCN(CC)CCNC(=O)c1c(C)[nH]c(/C=C2\C(=O)Nc3ccc(F)cc32)c1C | RET | inhibitor |  | 0.1 µM | 22%
Cc1ccc(C(=O)Nc2ccc(CN3CCN(C)CC3)c(C(F)(F)F)c2)cc1C#Cc1cnc2cccnn12 | RET |  |  | 23.5 nM | 1.3%
COc1cccc(NC(=O)Nc2c(-c3ccc(Cl)cc3)nn(-c3ccc(F)cc3)c2N)c1 | RET | inhibitor | radiometric | 0.1 µM | 110%
Cc1cnc(NC2CCOCC2)nc1-n1cnc(C(=O)NC(CN)c2cc(F)cc(Cl)c2)c1 (stereo not shown) | Proto-oncogene tyrosine-protein kinase receptor Ret (RET, Homo sapiens, UniProt P07949, V804M) | inhibitor | radiometric | 1 µM | 100%
CCCOc1ccc(OC)c(F)c1C(=O)c1ccc(C(=O)N[C@@H]2CNC[C@H]2NC(=O)c2ccc3[nH]ncc3c2)cc1 | RET | inhibitor |  | 0.1 µM | 98%
CC(C)(C)c1nc2c(s1)c1nc(N)ncc1c1ccc(NS(=O)(=O)c3c(F)cccc3F)c(F)c12 | RET | inhibitor | radiometric | 1 µM | 69%
COC(=O)c1cccc(NC(=O)Nc2cc(C)c3nc(NC(=O)c4ccccc4)sc3c2)c1 | RET | inhibitor | radiometric | 0.1 µM | 109%
Cc1sc(C(=O)NC2COC2)cc1-n1cc(NC(=O)Nc2c(F)cccc2Cl)cn1 | RET | inhibitor |  | 10 µM | 113%
CCOc1ccc(NC(=O)Nc2cc(OC)c3nc(NC(=O)c4ccccc4)sc3c2)cc1 | RET | inhibitor | radiometric | 0.1 µM | 115%
Cc1[nH]c(/C=C2\C(=O)Nc3ccc(F)cc32)c(C)c1C(=O)N[C@H]1CCN(C(=O)N(C)C)C1 | RET | inhibitor |  | 1 µM | 11%
COc1cc(NC(=O)Nc2cccc(Br)c2)cc2sc(NC(=O)c3ccccc3)nc12 | RET | inhibitor | radiometric | 0.1 µM | 153%
CCN(CC)c1ccc(C2=NNC(=O)CC2C)cc1[N+](=O)[O-] (stereo not shown) | RET | inhibitor |  | 10 µM | 102%
